Data from PMC3677025 (Pharmacological research : the official journal of the …, 2012).
Several values for one entry are separate records, joined by “and”; a condition that tells them apart may be missing. Identical values can stand only once.

Legend:
EphA4 [1] = target: T1, EphA4 (Mus musculus, UniProt Q03137); experiment: Ephrin-A5 Fc-induced EphA4 tyrosine phosphorylation in HT22 cells; type: cell-based; details: read-out: IC50, EphA4 tyrosine phosphorylation, 0.5 μg/mL ephrin-A5 Fc, ELISA
Method in brief: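 HT22 cells at ~70% confluency were serum-starved 1 h, given test compound (final DMSO ≤0.4%) for 15 min, then ephrin-A5 Fc for 20 min with compound still present. After modified RIPA lysis, phospho and total EphA4 were read by capture ELISA (anti-phosphotyrosine 1:500; cytoplasmic anti-EphA4 1:1,000), with ABTS at A405. Values were normalized to ephrin-only cells; IC50 came from 3–9 measurements.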
Target sequence in this assay (Q03137 20-986): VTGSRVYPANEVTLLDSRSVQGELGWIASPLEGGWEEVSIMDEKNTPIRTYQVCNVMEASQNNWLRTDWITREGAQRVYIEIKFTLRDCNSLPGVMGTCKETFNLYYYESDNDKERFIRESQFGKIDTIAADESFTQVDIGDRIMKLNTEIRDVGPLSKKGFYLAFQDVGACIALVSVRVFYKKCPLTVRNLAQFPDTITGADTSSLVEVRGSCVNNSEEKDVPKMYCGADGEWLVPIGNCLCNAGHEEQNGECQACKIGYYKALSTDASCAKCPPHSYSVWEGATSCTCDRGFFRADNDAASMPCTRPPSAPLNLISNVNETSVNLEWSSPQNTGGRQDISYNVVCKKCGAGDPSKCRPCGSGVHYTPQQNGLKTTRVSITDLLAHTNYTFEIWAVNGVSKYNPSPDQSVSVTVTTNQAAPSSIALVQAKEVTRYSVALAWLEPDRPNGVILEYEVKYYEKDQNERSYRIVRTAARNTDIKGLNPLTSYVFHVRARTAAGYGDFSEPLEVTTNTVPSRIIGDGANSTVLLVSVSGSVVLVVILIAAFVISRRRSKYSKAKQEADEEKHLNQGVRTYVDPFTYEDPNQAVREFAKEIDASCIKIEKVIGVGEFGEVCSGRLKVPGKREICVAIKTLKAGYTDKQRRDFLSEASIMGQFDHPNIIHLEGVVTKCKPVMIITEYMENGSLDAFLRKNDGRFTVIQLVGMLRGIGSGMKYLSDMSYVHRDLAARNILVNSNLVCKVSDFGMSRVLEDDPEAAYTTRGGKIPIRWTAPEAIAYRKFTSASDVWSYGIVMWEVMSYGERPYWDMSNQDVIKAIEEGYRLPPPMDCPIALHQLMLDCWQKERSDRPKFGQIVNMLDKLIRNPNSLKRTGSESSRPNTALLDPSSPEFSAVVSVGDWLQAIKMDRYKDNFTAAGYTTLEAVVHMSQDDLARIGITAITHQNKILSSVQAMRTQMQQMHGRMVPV

EphB1 = experiment: ELISA, ephrin-B2 AP binding to immobilized EphB1 Fc; details: concentrations up to 200 μM
Method in brief: (§1)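 Eph receptor Fc fusions were immobilized at 1 μg/ml in TBST on protein A-coated wells. Diluted ephrin AP fusion supernatant from transiently transfected HEK293 cells was added for 2 h with or without test compound; for IC50 it was at approximately 0.01 nM. Bound AP was read with p-nitrophenylphosphate, minus Fc-only background. IC50 came from a variable-slope log(inhibitor)–response fit, bottom constrained to 0.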

EphA2 [2] = target: EphA2 (Homo sapiens, UniProt P29317); experiment: Ephrin-A1 Fc-induced EphA2 phosphorylation in HUVECs; type: cell-based; details: at 50 μM
Sequence of EphA2 (Homo sapiens, UniProt P29317) (P29317 24-976): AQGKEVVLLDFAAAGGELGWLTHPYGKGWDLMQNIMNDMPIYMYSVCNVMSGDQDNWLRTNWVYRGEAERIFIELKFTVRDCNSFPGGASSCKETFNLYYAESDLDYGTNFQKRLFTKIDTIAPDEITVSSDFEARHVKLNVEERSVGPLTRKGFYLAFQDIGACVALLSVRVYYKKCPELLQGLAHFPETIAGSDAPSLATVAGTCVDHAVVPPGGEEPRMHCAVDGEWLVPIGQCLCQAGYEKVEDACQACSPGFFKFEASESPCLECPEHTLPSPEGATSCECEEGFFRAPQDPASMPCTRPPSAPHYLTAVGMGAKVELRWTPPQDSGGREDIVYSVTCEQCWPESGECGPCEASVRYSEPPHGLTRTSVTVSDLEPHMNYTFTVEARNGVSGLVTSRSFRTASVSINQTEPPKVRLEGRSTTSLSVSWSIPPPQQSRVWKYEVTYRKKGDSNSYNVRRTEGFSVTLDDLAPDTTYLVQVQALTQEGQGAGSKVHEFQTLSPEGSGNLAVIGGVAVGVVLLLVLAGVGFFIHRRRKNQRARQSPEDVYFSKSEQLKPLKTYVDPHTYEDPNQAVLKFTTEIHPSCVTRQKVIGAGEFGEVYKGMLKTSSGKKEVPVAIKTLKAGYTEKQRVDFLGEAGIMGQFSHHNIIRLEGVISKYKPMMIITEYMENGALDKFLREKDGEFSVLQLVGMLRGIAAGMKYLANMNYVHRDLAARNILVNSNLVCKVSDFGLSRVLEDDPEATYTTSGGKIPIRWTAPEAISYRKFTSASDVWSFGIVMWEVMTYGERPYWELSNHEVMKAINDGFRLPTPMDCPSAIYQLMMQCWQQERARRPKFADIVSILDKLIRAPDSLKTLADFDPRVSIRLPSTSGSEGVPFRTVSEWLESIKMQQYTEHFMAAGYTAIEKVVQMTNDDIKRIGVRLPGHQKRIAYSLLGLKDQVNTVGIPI
Method in brief: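 HUVECs were serum-starved 1–2 h and preincubated 15 min with 50 μM test compound (DMSO ≤0.4% final). They were then stimulated 20 min with 0.25 μg/mL ephrin-A1 Fc plus 1.5 μg/mL ephrin-B2 Fc (preclustered with 3-fold anti-Fc), or Fc, with compound present. Lysates were made in modified RIPA with NaF and pervanadate. EphA2 (1 μg antibody) and EphB4 (20 μg antibody) immunoprecipitates were immunoblotted for phosphotyrosine; lysates were probed for receptors and β-actin.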

HUVECs = experiment: Capillary-like tube formation assay, HUVECs on Matrigel; type: cell-based, human; details: 18 hours
Method in brief: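 HUVECs (2.3 × 10⁴) were seeded on Matrigel-precoated wells in complete HUVEC medium containing test compound or DMSO control and grown for 18 h. Polygons were counted from phase-contrast images, 2–4 pictures from each of 3–6 wells. Counts were compared with DMSO-only wells by one-way ANOVA with Dunnett's post-hoc test.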

EphA7 = experiment: ELISA, ephrin-A5 AP binding to immobilized EphA7 Fc
EphA4 [3] = target: T1, EphA4; experiment: ELISA, ephrin-A5 AP binding to immobilized EphA4 Fc
Method in brief: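 Mouse EphA4 Fc was captured at 1 μg/ml on protein A wells. Ephrin-A5 AP (~0.01 nM for IC50) from HEK293 supernatant was added with test compound for 2 h in TBST and read with p-nitrophenylphosphate, minus Fc-only background. For reversibility, compound was incubated 2 h, washed 30 min, then ephrin-A5 AP added for 1 h. For mode of inhibition, ephrin-A5 AP was titrated per compound concentration and fitted one-site; Ki came from KD/Bmax versus inhibitor regression.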
Target sequence in this assay (Q03137 20-547 limits assumed): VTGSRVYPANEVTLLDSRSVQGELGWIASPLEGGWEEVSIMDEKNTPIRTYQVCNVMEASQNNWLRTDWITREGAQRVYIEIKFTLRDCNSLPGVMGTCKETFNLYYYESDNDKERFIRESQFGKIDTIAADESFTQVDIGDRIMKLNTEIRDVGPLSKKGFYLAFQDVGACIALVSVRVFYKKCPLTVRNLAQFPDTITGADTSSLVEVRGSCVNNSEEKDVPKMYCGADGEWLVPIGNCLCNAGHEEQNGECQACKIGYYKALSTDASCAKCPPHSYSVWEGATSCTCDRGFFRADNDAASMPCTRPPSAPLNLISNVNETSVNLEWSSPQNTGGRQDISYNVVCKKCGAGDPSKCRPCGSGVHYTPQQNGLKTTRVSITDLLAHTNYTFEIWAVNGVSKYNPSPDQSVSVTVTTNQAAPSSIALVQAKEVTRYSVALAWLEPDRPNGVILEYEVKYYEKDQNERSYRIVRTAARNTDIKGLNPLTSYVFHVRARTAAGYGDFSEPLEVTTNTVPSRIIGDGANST

EphB4 = target: T2, EphB4 (Mus musculus, UniProt P54761); experiment: Ephrin-B2 Fc-induced EphB4 tyrosine phosphorylation in B16 melanoma cells; type: cell-based; details: relative to EphA2 and EphA4
T2 sequence (P54761 16-987): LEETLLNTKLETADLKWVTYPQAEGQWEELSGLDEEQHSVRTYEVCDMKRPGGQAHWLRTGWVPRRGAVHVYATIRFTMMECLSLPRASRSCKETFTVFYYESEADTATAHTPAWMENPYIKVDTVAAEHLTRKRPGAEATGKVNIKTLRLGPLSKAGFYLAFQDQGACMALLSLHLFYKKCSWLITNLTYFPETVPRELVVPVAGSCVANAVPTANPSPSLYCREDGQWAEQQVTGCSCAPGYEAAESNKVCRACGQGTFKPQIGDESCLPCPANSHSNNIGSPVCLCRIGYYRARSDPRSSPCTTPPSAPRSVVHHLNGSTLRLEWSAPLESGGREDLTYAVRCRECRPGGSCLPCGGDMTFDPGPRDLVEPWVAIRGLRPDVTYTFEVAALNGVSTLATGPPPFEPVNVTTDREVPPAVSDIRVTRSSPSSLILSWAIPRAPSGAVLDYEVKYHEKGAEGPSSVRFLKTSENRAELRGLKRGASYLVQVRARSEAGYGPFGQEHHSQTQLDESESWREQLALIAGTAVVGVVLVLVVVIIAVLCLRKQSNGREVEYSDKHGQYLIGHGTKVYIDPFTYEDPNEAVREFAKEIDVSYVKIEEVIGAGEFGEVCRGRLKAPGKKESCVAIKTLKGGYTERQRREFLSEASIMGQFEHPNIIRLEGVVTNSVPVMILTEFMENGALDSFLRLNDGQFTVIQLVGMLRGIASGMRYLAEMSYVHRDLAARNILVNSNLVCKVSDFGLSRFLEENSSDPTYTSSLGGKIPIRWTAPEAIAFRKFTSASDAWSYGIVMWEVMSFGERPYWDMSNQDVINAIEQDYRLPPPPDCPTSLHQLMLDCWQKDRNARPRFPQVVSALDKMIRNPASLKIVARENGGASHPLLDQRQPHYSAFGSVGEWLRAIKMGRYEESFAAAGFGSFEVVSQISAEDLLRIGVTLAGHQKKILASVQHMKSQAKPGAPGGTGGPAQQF
Method in brief: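 Cells were serum-starved 1–2 h and pretreated 15 min with test compound (DMSO ≤0.4% final). They were then stimulated 20 min with compound present: COS cells with 0.8 μg/mL ephrin-B2 Fc, and B16 melanoma cells with 1.5 μg/mL anti-Fc-preclustered ephrin-B2 Fc, or Fc control. Lysates were made in modified RIPA. EphB2 (COS; 7 μg antibody) or EphB4 (B16; 20 μg antibody) was immunoprecipitated, probed for phosphotyrosine, then reprobed for the receptor.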

EphA3 = experiment: ELISA, ephrin-A5 AP binding to immobilized EphA3 Fc; details: read-out: IC50, inhibition of ephrin binding to EphA3
Method in brief: as §1

EphA2 [4] = target: EphA2 (Mus musculus, UniProt Q03145); experiment: ELISA, ephrin-A5 AP binding to immobilized EphA2 Fc; details: read-out: IC50 ± SE EphA2 ephrin-A5
Sequence of EphA2 (Mus musculus, UniProt Q03145) (Q03145 26-538): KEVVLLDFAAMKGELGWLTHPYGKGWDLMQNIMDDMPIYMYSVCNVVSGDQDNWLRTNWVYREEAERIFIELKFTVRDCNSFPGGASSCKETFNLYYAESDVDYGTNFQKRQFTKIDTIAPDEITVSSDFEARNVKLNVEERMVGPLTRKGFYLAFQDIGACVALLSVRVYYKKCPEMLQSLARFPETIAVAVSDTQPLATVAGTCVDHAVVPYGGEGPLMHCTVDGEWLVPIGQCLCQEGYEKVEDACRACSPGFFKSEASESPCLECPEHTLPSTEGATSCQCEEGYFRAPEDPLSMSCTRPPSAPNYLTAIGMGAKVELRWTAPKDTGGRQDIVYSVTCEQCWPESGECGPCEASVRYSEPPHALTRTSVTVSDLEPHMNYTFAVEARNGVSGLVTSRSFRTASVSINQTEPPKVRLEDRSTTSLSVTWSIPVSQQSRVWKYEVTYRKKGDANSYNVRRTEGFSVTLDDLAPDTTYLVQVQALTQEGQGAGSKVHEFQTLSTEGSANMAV

EphB2 = experiment: ELISA, ephrin-B2 AP binding to immobilized EphB2 Fc; details: concentrations up to 200 μM
Method in brief: as §1

[5] = tested on: EphA4 ephrin-binding domain mutants; experiment: Wild-type and mutant EphA4 AP binding to immobilized ephrin-A5 Fc; design: species or system human; details: EphA4 AP mutants vs wild-type
Method in brief: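 Wild-type and point-mutant human EphA4 ephrin-binding domains fused to alkaline phosphatase were added at 0.01 nM final to wells precoated with protein A and ephrin-A5 Fc, with or without test compound. Bound AP was read with p-nitrophenylphosphate. IC50 values from 2–3 separate experiments were compared with wild-type by one-way ANOVA and Dunnett's post-hoc test.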

O=C(Oc1cc(O)cc2c1C[C@@H](OC(=O)c1cc(O)c(O)c(O)c1)[C@@H](c1cc(O)c(O)c(O)c1)O2)c1cc(O)c(O)c(O)c1 [epigallocatechin-3,5-digallate]
IC50 (EphA4 [1]): 190 µM and ~190 µM | inhibition of EphB1-ephrin interaction (EphB1): no inhibition | EphA2 phosphorylation in HUVECs (EphA2 [2]): strongly inhibits | capillary-like tube formation (HUVECs; 20 μM to 200 μM): dose-dependent inhibitory effect | capillary-like tube formation (HUVECs; at 50 μM): inhibit | inhibition of ephrin binding to EphA7 (EphA7): detectably inhibited, but with lower potency | reversibility of inhibition of EphA4-ephrin-A5 binding (EphA4 [3]; compound washed out before adding ephrin-A5 AP): reversible | IC50 (EphA4 [3]; read-out: IC50, inhibition of EphA4-ephrin-A5 binding (text)): 8 µM | IC50 (EphA4 [3]; read-out: IC50, inhibition of EphA4-ephrin-A5 binding (text), listed as Epigallocatechin-3,5-digallate): < 10 µM | IC50 (EphA4 [3]; read-out: IC50 ± SE EphA4 ephrin-A5): 7.4 ± 1.8 µM | mode of inhibition of ephrin-A5 binding to EphA4 (EphA4 [3]; similar Bmax, increasing KD): competitive inhibitors | inhibition of EphB4 phosphorylation (EphB4): at higher concentrations | IC50 (EphA3): < 10 µM | IC50 (EphA2 [4]): 40 ± 3.8 µM | inhibition of EphB2-ephrin interaction (EphB2): does not target | inhibition of EphB2-ephrin interaction (EphB2; listed as Epigallocatechin-3,5-digallate): no inhibition | effect of other EphA4 mutations, such as D123A, on inhibitory activity [5]: did not detectably affect
